# Test results reported in ChEMBL document CHEMBL4028907, “Semisynthesis and Biological Evaluation of Xanthone Amphiphilics as Selective, Highly Potent Antifungal Agents to Combat Fungal Resistance” (J Med Chem, 2017).
# The source made the active and inactive calls. The calls are words filed in the database; no cut-off is given here.
# Legend:
# Candida albicans [1] = assay: Synergistic antifungal activity against drug resistant Candida albicans DF2672R after 24 hrs in presence of itraconazole by checkerboard assay; format: functional
# Outline: (§1)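 Checkerboard combination of each compound with a second antifungal, following a previously reported procedure. FIC = MIC of A in combination/MIC of A alone + MIC of B in combination/MIC of B alone.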
# Bacillus cereus = assay: Antibacterial activity against Bacillus cereus ATCC11778 by two fold serial dilution method; format: functional
# Outline: (§2)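 Broth microdilution (CLSI, minor modifications) in Sabouraud dextrose, Mueller−Hinton or RPMI 1640 broth; two-fold serial dilutions of compound from stock to final 100 to 0.78 μg/mL. MIC taken as lowest concentration giving no visible growth.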
# Candida albicans [2] = assay: Potency index, ratio of natamycin concentration to compound concentration for antifungal activity against drug resistant Candida albicans DF2672R infected C57BL6 mouse; format: functional
# Fusarium solani [3] = assay: Antifungal activity against Fusarium solani MYA3636 after 48 hrs by two fold serial dilution method; format: functional; settings: MYA3636, 48 h
# Outline: (§3)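 Moulds grown on potato dextrose agar, 30 °C, 4 days; inoculum adjusted to about 5×10^3 CFU/mL. Two-fold serial dilutions in RPMI-1640 broth, 100 to 0.78 μg/mL final, mixed with equal volume of cell suspension; incubated 30 °C, 48 h. MIC = lowest concentration inhibiting growth, judged visually and by OD530.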
# Staphylococcus aureus [4] = assay: Antibacterial activity against methicillin resistant Staphylococcus aureus DM9808R by two fold serial dilution method; format: functional
# Outline: (§4)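 Broth microdilution per CLSI guidelines with minor modifications, run in Mueller−Hinton broth; MIC is the lowest concentration giving no visible growth.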
# Candida albicans [5] = assay: Antifungal activity against Candida albicans ATCC90028 after 24 hrs by two fold serial dilution method; format: functional; settings: ATCC90028, 24 h
# Outline: (§5)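 Candida grown on Sabouraud dextrose agar at 35 °C for 24 h, adjusted to ~5×10^3 CFU/mL. Two-fold dilutions from 100 to 0.78 μg/mL in Sabouraud dextrose broth, incubated at 35 °C for 24 h. MIC is the lowest concentration inhibiting growth by eye and by OD600. CLSI-based with minor modifications.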
# Fusarium oxysporum [6] = assay: Antifungal activity against Fusarium oxysporum 64530 after 48 hrs by two fold serial dilution method; format: functional; settings: Fusarium oxysporum, 64530, 48 h; outline: as §3
# [7] = Cytotoxicity against human corneal fibroblasts assessed as cell viability at 100 uM after 4 hrs by LDH assay relative to control; format: cell-based, Corneal fibroblast; settings: read-out: Activity
# Outline: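 LDH release assay on human corneal fibroblasts seeded at 10000 cells per well, exposed to a range of compound concentrations up to 100 μM. 1% Triton X-100 served as positive control and 0.5% DMSO as negative control; biological replicates.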
# [8] = Selectivity index, ratio of IC50 for human corneal fibroblasts to MIC for drug resistant Candida albicans DF2672R
# Candida albicans [9] = assay: Antifungal activity against Candida albicans ATCC11651 after 24 hrs by two fold serial dilution method; format: functional; settings: ATCC11651, 24 h; outline: as §5
# Candida albicans [10] = assay: Antifungal activity against Candida albicans ATCC24433 after 24 hrs by two fold serial dilution method; format: functional; settings: ATCC24433, 24 h; outline: as §5
# Candida albicans [11] = assay: Antifungal activity against Candida albicans DF1976R after 24 hrs by two fold serial dilution method; format: functional; outline: as §5
# Candida albicans [12] = assay: Synergistic antifungal activity against drug resistant Candida albicans DF2672R after 24 hrs in presence of terbinafine by checkerboard assay; format: functional; outline: as §1
# Fusarium solani [13] = assay: Antifungal activity against Fusarium solani 46492 after 48 hrs by two fold serial dilution method; format: functional; settings: Fusarium solani, 46492, 48 h; outline: as §3
# Pseudomonas aeruginosa = assay: Antibacterial activity against Pseudomonas aeruginosa DM23155 by two fold serial dilution method; format: functional; outline: as §2
# Fusarium solani [14] = assay: Antifungal activity against Fusarium solani 52628 after 48 hrs by two fold serial dilution method; format: functional; settings: Fusarium solani, 52628, 48 h; outline: as §3
# Aspergillus fumigatus = assay: Antifungal activity against Aspergillus fumigatus TCC MYA3626 after 48 hrs by two fold serial dilution method; format: functional; settings: TCC MYA3626, 48 h; outline: as §3
# Fusarium oxysporum [15] = assay: Antifungal activity against Fusarium oxysporum MYA3461 after 48 hrs by two fold serial dilution method; format: functional; settings: MYA3461, 48 h; outline: as §3
# Lipid bilayer [16] = assay: Induction of membrane permiablization in calcein loaded DOPC/DOPE/PI large unilamellar vesicles assessed as calcein leakage at 1:4 compound to lipid ratio after 1 to 2 hrs by fluorescence assay relative to control
# Outline: (§6)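 LUVs (DOPC/DOPE/PI 2:1:1 with 15 wt % ergosterol, about 100 nm) made by film hydration and extrusion, loaded with 80 mM calcein in HEPES buffer pH 7.4. Free dye removed by G-50 column. Compound added in 0.5% DMF at 50 μM final phospholipid. Emission read at 520 nm (excitation 490 nm); leakage normalized to 1% Triton X-100.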
# Aspergillus flavus = assay: Antifungal activity against Aspergillus flavus TCC 204304 after 48 hrs by two fold serial dilution method; format: functional; settings: TCC 204304, 48 h; outline: as §3
# Candida albicans [17] = assay: Induction of membrane permiablization in drug resistant Candida albicans DF2672R at 4 times MIC after 1 to 2 hrs by SYTOX green dye based spectrofluorometric assay; format: functional
# Outline: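 Overnight cultures washed and resuspended in PBS at OD600 0.2, then loaded with 0.3 μM SYTOX Green in the dark. After the signal stabilised, compound in PBS/DMF was added (final DMF 0.5%; 0.5% DMF as control). Fluorescence (ex 504/em 523 nm) followed continuously for 1–2 h; biological replicates.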
# Aspergillus brasiliensis = assay: Antifungal activity against Aspergillus brasiliensis TCC16404 after 48 hrs by two fold serial dilution method; format: functional; settings: TCC16404, 48 h; outline: as §3
# Klebsiella pneumoniae = assay: Antibacterial activity against Klebsiella pneumoniae DM4299 by two fold serial dilution method; format: functional; outline: as §2
# Staphylococcus aureus [18] = assay: Antibacterial activity against methicillin resistant Staphylococcus aureus DM21455 by two fold serial dilution method; format: functional; outline: as §4
# Fusarium solani [19] = assay: Antifungal activity against Fusarium solani 62877 after 48 hrs by two fold serial dilution method; format: functional; settings: Fusarium solani, 62877, 48 h; outline: as §3
# Lipid bilayer [20] = assay: Induction of membrane permiablization in calcein loaded DOPC/DOPE/PI large unilamellar vesicles assessed as calcein leakage at 1:8 compound to lipid ratio after 1 to 2 hrs by […] fluorescence assay relative to control; outline: as §6
# Candida albicans [21] = assay: Antifungal activity against drug resistant Candida albicans DF2672R measured after 27 passages by two fold serial dilution method; format: functional
# Outline: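 Serial passage: cells from duplicate tubes at 0.5× MIC adjusted to ~5×10^3 CFU/mL and used as the inoculum for the next broth microdilution MIC, 24 h at 35 °C. Repeated for 27–30 passages, with biological replicates.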
# [22] = Selectivity index, ratio of HC50 for New Zealand white rabbit RBC to MIC for Candida albicans ATCC 10231
# Candida albicans [23] = assay: Fungicidal activity against drug resistant Candida albicans DF2672R at 1 time MIC after 24 hrs by time kill assay; format: functional
# Outline: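 Cells at 10^5–10^6 CFU/mL exposed to 1×, 2×, 4× or 8× MIC at 35 °C. Samples taken at 0.5, 1, 2, 4, 8 and 24 h, serially diluted in PBS and plated on SDA. CFU counted after 24 h at 35 °C; biological replicates.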
compound,measurement,setting,value
COc1c(OCC(O)CNC(=N)N)cc2oc3cc(OCC(O)CNC(=N)N)c(CC=C(C)C)c(O)c3c(=O)c2c1CC=C(C)C (centres undefined),fractional inhibitory concentration index (FICI),Candida albicans [1],1.28
same,MIC,Bacillus cereus,1.56 to 3.13 µg/mL
same,Ratio,Candida albicans [2],25
same,MIC,Fusarium solani [3],3.13 µg/mL
same,MIC,Staphylococcus aureus [4],1.56 to 3.13 µg/mL
same,MIC,Candida albicans [5],0.78 µg/mL
same,MIC,Fusarium oxysporum [6],3.13 µg/mL
same,"viability at 4 h, 100 µM",[7],44.4%
same,Selectivity Index,[8],41 - 82
same,MIC,Candida albicans [9],0.78 µg/mL
same,MIC,Candida albicans [10],0.78 µg/mL
same,MIC,Candida albicans [11],0.78 µg/mL
same,fractional inhibitory concentration index (FICI),Candida albicans [12],0.44
same,MIC,Fusarium solani [13],3.13 µg/mL
same,MIC,Pseudomonas aeruginosa,25 to 50 µg/mL
same,MIC,Fusarium solani [14],3.13 µg/mL
same,MIC,Aspergillus fumigatus,6.25 µg/mL
same,MIC,Fusarium oxysporum [15],1.56 µg/mL
same,Activity,Lipid bilayer [16],75.6%
same,MIC,Aspergillus flavus,6.25 µg/mL
same,Activity,Candida albicans [17],Active
same,MIC,Aspergillus brasiliensis,3.13 µg/mL
same,MIC,Klebsiella pneumoniae,25 to 50 µg/mL
same,MIC,Staphylococcus aureus [18],1.56 to 3.13 µg/mL
same,MIC,Fusarium solani [19],3.13 µg/mL
same,Activity,Lipid bilayer [20],43.8%
same,Activity,Candida albicans [21],Active
same,Selectivity Index,[22],61
same,Activity,Candida albicans [23],Active
